From ChEMBL document CHEMBL2424615, “Design, synthesis, and characterization of novel tetrahydropyran-based bacterial topoisomerase inhibitors with potent anti-gram-positive activity” (J Med Chem, 2013)

How the values were obtained:
Staphylococcus aureus [1] = test: Spontaneous resistance frequency for Staphylococcus aureus ATCC 25923 at 4 times MIC to 16 times MIC after 48 hrs relative to NXL-101; format: functional
Method in brief: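 Incubated 48 h at 37 °C. Frequency calculated as resistant colonies divided by viable bacteria plated, with the viable count taken on drug-free agar.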

hERG (KCNH2) = hERG (KCNH2) (Homo sapiens, UniProt Q12809); test: Inhibition of human ERG expressed in CHO cells at 10 uM after 3 mins by patch clamp assay relative to control; format: cell-based; conditions: CHO cells that express human ERG
DNA gyrase = DNA gyrase (Staphylococcus aureus, UniProt P0A0K8+P20831); test: Inhibition of wild type Staphylococcus aureus DNA gyrase subunit 2GyrA/2GyrB assessed as pBR322 supercoiling after 1 hr; format: protein-complex assay
Staphylococcus aureus [2] = test: Antibacterial activity against NXL-101-resistant Staphylococcus aureus A-234 harboring DNA gyrase subunit A D83N mutant assessed as growth inhibition by broth microdilution method; format: functional
Escherichia coli = test: Antibacterial activity against wild type Escherichia coli ATCC 25922 assessed as growth inhibition by broth microdilution method; format: functional
Pseudomonas aeruginosa = test: Antibacterial activity against wild type Pseudomonas aeruginosa ATCC 27853 assessed as growth inhibition by broth microdilution method; format: functional
Streptococcus pneumoniae [3] = test: Antibacterial activity against wild type Streptococcus pneumoniae ATCC 49619 assessed as growth inhibition by broth microdilution method; format: functional
Staphylococcus aureus [4] = test: Antibacterial activity against wild type Staphylococcus aureus ATCC 29213 assessed as growth inhibition by broth microdilution method; format: functional
[5] = Inhibition of wild type Escherichia coli ATCC 25922 DNA gyrase subunit 2GyrA/2GyrB assessed as pBR322 supercoiling after 1 hr
[6] = Inhibition of wild type Escherichia coli ATCC 25922 DNA topoisomerase-4 subunit 2ParC/2ParE assessed as pBR322 relaxation after 1 hr
Topoisomerase IV = Topoisomerase IV (Staphylococcus aureus, UniProt P0C1S7+P0C1U9); test: Inhibition of wild type Staphylococcus aureus ATCC 29213 topoisomerase-4 subunit 2GrlA/2GrlB assessed as pBR322 relaxation after 1 hr; format: protein-complex assay
Rattus norvegicus [7] = test: Unbound clearance in Wistar rat at 1 mg/kg, iv administered as bolus dose and 10 mg/kg, po; format: ADME, organism-based; conditions: in vivo
Method in brief: (§1)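 Male Wistar rats (n = 3) dosed by iv bolus (0.5 or 1 mg/kg) or orally (1 or 10 mg/kg); iv vehicles included pH 4.5 aqueous solution, 5% DMSO in water, or 10% PG/10% PEG400 in water pH 7; oral as pH 5.6 aqueous suspension or microsuspension in 7.5% modified gelatin. Blood sampled by preimplanted catheter over 24 h; plasma by LC-MS/MS, LOQ 1.5 ng/mL.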

[8] = Fraction unbound in Wistar rat plasma at 1 mg/kg, iv administered as bolus dose and 10 mg/kg, po; format: ADME, organism-based
[9] = Clearance in Wistar rat at 1 mg/kg, iv administered as bolus dose; format: ADME, organism-based; set-up: dose 1 mg/kg, route intravenous; conditions: in vivo; method in brief: as §1
[10] = Intrinsic clearance in human liver microsomes at 1 uM; format: ADME, Microsome; conditions: read-out: CLH
[11] = Intrinsic clearance in rat liver microsomes at 1 uM; format: ADME, Microsome; conditions: read-out: CLH
[12] = Intrinsic clearance in mouse liver microsomes at 1 uM; format: ADME, Microsome; conditions: read-out: CLH
[13] = AUC in Wistar rat at 1 mg/kg, iv administered as bolus dose; format: ADME, organism-based; set-up: dose 1 mg/kg, route intravenous; conditions: plasma; method in brief: as §1
[14] = Oral bioavailability in Wistar rat at 10 mg/kg; format: ADME, organism-based; conditions: in vivo; method in brief: as §1
[15] = AUC in Wistar rat at 10 mg/kg, po; format: ADME, organism-based; set-up: dose 10 mg/kg, route oral; conditions: plasma; method in brief: as §1
[16] = Half life in Wistar rat at 1 mg/kg, iv administered as bolus dose and 10 mg/kg, po; format: ADME, organism-based; conditions: in vivo; method in brief: as §1
[17] = Volume of distribution at steady state in Wistar rat at 1 mg/kg, iv administered as bolus dose and 10 mg/kg, po; format: ADME, organism-based; conditions: in vivo, read-out: Vdss; method in brief: as §1
Rattus norvegicus [18] = test: Unbound clearance in Wistar rat at 0.5 mg/kg, iv and 1 mg/kg, po; format: ADME, organism-based; conditions: in vivo; method in brief: as §1
[19] = Fraction unbound in Wistar rat plasma at 0.5 mg/kg, iv and 1 mg/kg, po; format: ADME, organism-based
[20] = Clearance in Wistar rat at 0.5 mg/kg, iv; format: ADME, organism-based; set-up: dose 0.5 mg/kg, route intravenous; conditions: in vivo; method in brief: as §1
Moraxella catarrhalis = test: Antibacterial activity against Moraxella catarrhalis clinical isolate assessed as growth inhibition by broth microdilution method; format: functional
Haemophilus influenzae = test: Antibacterial activity against Haemophilus influenzae clinical isolate assessed as growth inhibition by broth microdilution method; format: functional
Streptococcus agalactiae = test: Antibacterial activity against Streptococcus agalactiae clinical isolate assessed as growth inhibition by broth microdilution method; format: functional
Streptococcus pyogenes = test: Antibacterial activity against Streptococcus pyogenes clinical isolate assessed as growth inhibition by broth microdilution method; format: functional
Streptococcus pneumoniae [21] = test: Antibacterial activity against Streptococcus pneumoniae clinical isolate assessed as growth inhibition by broth microdilution method; format: functional
Enterococcus faecium = test: Antibacterial activity against vancomycin-resistant Enterococcus faecium clinical isolate assessed as growth inhibition by broth microdilution method; format: functional
Enterococcus faecalis = test: Antibacterial activity against Enterococcus faecalis clinical isolate assessed as growth inhibition by broth microdilution method; format: functional
[22] = test system: Staphylococcus epidermidis; test: Antibacterial activity against Staphylococcus epidermidis clinical isolate assessed as growth inhibition by broth microdilution method; format: functional
Staphylococcus aureus [23] = test: Antibacterial activity against methicillin-resistant Staphylococcus aureus clinical isolate assessed as growth inhibition by broth microdilution method; format: functional
Staphylococcus aureus [24] = test: Antibacterial activity against fluoroquinolone-resistant Staphylococcus aureus clinical isolate assessed as growth inhibition by broth microdilution method; format: functional
Staphylococcus aureus [25] = test: Antistaphylococcal activity against Staphylococcus aureus DSM 11823 assessed as growth inhibition by broth microdilution method; format: functional
Staphylococcus aureus [26] = test: Antistaphylococcal activity against Staphylococcus aureus DSM 11823 in neutropenic NMRI mouse thigh infection model assessed as reduction of log10cfu in thigh at 40 mg/kg, sc measured after 6 hrs; format: functional; conditions: route subcutaneous
Method in brief: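 Mice made neutropenic with ip cyclophosphamide, 150 mg/kg on day -4 and 100 mg/kg on day -1. Log-phase S. aureus (A580 0.3-0.9), 0.05 ml inoculum given im into both thighs 2 h before sc dosing in 5% mannitol in water at 10 ml/kg. Thighs homogenized, serially diluted and plated for CFU 6 h post infection.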

[27] = AUC in Wistar rat at 0.5 mg/kg, iv; format: ADME, organism-based; set-up: dose 0.5 mg/kg, route intravenous; conditions: plasma; method in brief: as §1
[28] = Oral bioavailability in Wistar rat at 1 mg/kg; format: ADME, organism-based; conditions: in vivo; method in brief: as §1
[29] = AUC in Wistar rat at 1 mg/kg, po; format: ADME, organism-based; set-up: dose 1 mg/kg, route oral; conditions: plasma; method in brief: as §1
[30] = Half life in Wistar rat at 0.5 mg/kg, iv and 1 mg/kg, po; format: ADME, organism-based; conditions: in vivo; method in brief: as §1
[31] = Volume of distribution at steady state in Wistar rat at 0.5 mg/kg, iv and 1 mg/kg, po; format: ADME, organism-based; conditions: in vivo, read-out: Vdss; method in brief: as §1

COc1ccc2ncc(F)c([C@@H](O)[C@H](O)[C@@H]3CC[C@@H](NCc4ccc5c(n4)NC(=O)CS5)CO3)c2n1
fold change (FC) (Staphylococcus aureus [1]): 10
inhibition at 0.05 h, 10 µM (hERG (KCNH2)): 54%
IC50 (DNA gyrase): 30 nM
MIC (Staphylococcus aureus [2]): 0.25 µg/mL
MIC (Escherichia coli): 1 µg/mL
MIC (Pseudomonas aeruginosa): > 8 µg/mL
MIC (Streptococcus pneumoniae [3]): 0.06 µg/mL
MIC (Staphylococcus aureus [4]): 0.03 µg/mL
IC50 [5]: 500 nM
IC50 [6]: 30 nM
IC50 (Topoisomerase IV): 500 nM

COc1cnc2cccc([C@@H](O)[C@H](O)[C@@H]3CC[C@@H](NCc4ccc5c(n4)NC(=O)CS5)CO3)c2n1
CL free (Rattus norvegicus [7]): 294 mL/min/kg
fraction unbound [8]: 0.18
clearance [9]: 53 mL/min/kg
microsomal CLint at 1 µM [10]: 45 µL/min/mg
microsomal CLint at 1 µM [11]: 92 µL/min/mg
microsomal CLint at 1 µM [12]: 39 µL/min/mg
inhibition at 0.05 h, 10 µM (hERG (KCNH2)): 55%
IC50 (DNA gyrase): 30 nM
MIC (Staphylococcus aureus [2]): 0.5 µg/mL
MIC (Escherichia coli): 2 µg/mL
MIC (Pseudomonas aeruginosa): > 8 µg/mL
MIC (Streptococcus pneumoniae [3]): 0.06 µg/mL
MIC (Staphylococcus aureus [4]): 0.03 µg/mL
IC50 [5]: 500 nM
IC50 [6]: 125 nM
IC50 (Topoisomerase IV): 2000 nM
AUC [13]: 313 ng·h/mL
bioavailability [14]: 26%
AUC [15]: 817 ng·h/mL
half-life [16]: 5.9 h
Vd [17]: 18 L/kg

COc1ccc2ncc(F)c([C@@H](O)[C@H](O)[C@@H]3CC[C@@H](NCc4cc5c(cn4)OCCS5)CO3)c2n1
CL free (Rattus norvegicus [18]): 512 mL/min/kg
fraction unbound [19]: 0.017
clearance [20]: 8.7 mL/min/kg
microsomal CLint at 1 µM [10]: 30 µL/min/mg
microsomal CLint at 1 µM [11]: 344 µL/min/mg
microsomal CLint at 1 µM [12]: 291 µL/min/mg
fold change (FC) (Staphylococcus aureus [1]): 10
MIC50 (Moraxella catarrhalis): 0.03 µg/mL
MIC90 (Moraxella catarrhalis): 0.125 µg/mL
MIC50 (Haemophilus influenzae): 0.5 µg/mL
MIC90 (Haemophilus influenzae): 4 µg/mL
MIC50 (Streptococcus agalactiae): 0.25 µg/mL
MIC90 (Streptococcus agalactiae): 0.5 µg/mL
MIC50 (Streptococcus pyogenes): 0.03 µg/mL
MIC90 (Streptococcus pyogenes): 0.06 µg/mL
MIC50 (Streptococcus pneumoniae [21]): 0.06 µg/mL
MIC90 (Streptococcus pneumoniae [21]): 0.125 µg/mL
MIC50 (Enterococcus faecium): 0.25 µg/mL
MIC90 (Enterococcus faecium): 1 µg/mL
MIC50 (Enterococcus faecalis): 0.5 µg/mL
MIC90 (Enterococcus faecalis): 0.5 µg/mL
MIC50 [22]: 0.06 µg/mL
MIC90 [22]: 0.25 µg/mL
MIC50 (Staphylococcus aureus [23]): ≤ 0.015 µg/mL
MIC90 (Staphylococcus aureus [23]): 0.03 µg/mL
MIC50 (Staphylococcus aureus [24]): ≤ 0.015 µg/mL
MIC90 (Staphylococcus aureus [24]): 0.03 µg/mL
inhibition at 0.05 h, 10 µM (hERG (KCNH2)): 19%
IC50 (DNA gyrase): 30 nM
MIC (Staphylococcus aureus [2]): 2 µg/mL
MIC (Escherichia coli): 8 µg/mL
MIC (Pseudomonas aeruginosa): > 8 µg/mL
MIC (Streptococcus pneumoniae [3]): ≤ 0.015 µg/mL
MIC (Staphylococcus aureus [4]): ≤ 0.015 µg/mL
IC50 [5]: 8000 nM
IC50 [6]: 125 nM
IC50 (Topoisomerase IV): 8000 nM
MIC (Staphylococcus aureus [25]): 0.06 µg/mL
log10cfu (Staphylococcus aureus [26]): 1
AUC [27]: 959 ng·h/mL
bioavailability [28]: 41%
AUC [29]: 776 ng·h/mL
half-life [30]: 3 h
Vd [31]: 1 L/kg
